Active and inactive are the calls of the source.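 How the source made its calls: active means fitted curve climbs past 10% caspase activation, relative to the positive control, at or below the top valid tested dose; inactive means the rest, including activity in the opposite direction.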
System: not listed separately
Assay: caspase activation in wild-type mouse fibroblasts, dose response, counter-screen for A1 inhibitor project, cell-based, wild-type MEF, luminescence, dry powder, set 4 (AID 504353)
Settings: wild-type MEF caspase-3/7 activation, CaspaseGlo luminescence, 3 h; at 35 µM (top of the series)
Method in brief: (§1)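 Material: unprimed wild-type mouse embryonic fibroblasts lacking A1/BIM co-expression. Amount: 2500 cells/well. Medium: RPMI-1640 growth medium with 10% FBS. Doses: compound delivered to cells by pin transfer. Schedule: 3 h compound exposure, 37 °C. Measured by: CaspaseGlo luminescence, 1 h reagent step. Read-out basis: caspase activation level from luminescent signal.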

SMILES | caspase activation
COc1ccc(CCNc2nc(N3CCOCC3)nc(N3CCOCC3)n2)cc1OC | 0.427% (inactive)
Cc1ccc(Sc2c(Sc3ccc(C)cc3)c3ccccc3n(C)c2=O)cc1 | -0.533% (inactive)
COCCn1c(=O)c(Sc2ccc(C)cc2)c(Sc2ccc(C)cc2)c2ccccc21 | 0.618% (inactive)
O=C(COc1ccc(Cl)cc1Cl)NNc1nc(N2CCOCC2)nc(N2CCOCC2)n1 | 2.07% (inactive)
O=c1[nH]c2ccccc2c(Cl)c1[N+](=O)[O-] | -2.56% (inactive)
C/C(=N\Nc1nc(N2CCCCC2)nc(N2CCCCC2)n1)c1ccc(F)cc1 | 0.729% (inactive)
CCn1c(=O)c([N+](=O)[O-])c(Sc2ccc(C)cc2)c2ccccc21 | 0.55% (inactive)

System: wild-type MEF caspase-3/7 activation, CaspaseGlo luminescence, 3 h
Assay: as above
Settings: not given
Method in brief: as §1

SMILES | AC10 [µM]
Cn1c(=O)c([N+](=O)[O-])c(Cl)c2ccccc21 | 2.9
Cc1ccc(Sc2c([N+](=O)[O-])c(=O)n(Cc3ccccc3)c3ccccc23)cc1 | 21.7
Cn1c(=O)c([N+](=O)[O-])c(-n2cnc3ccccc32)c2ccccc21 | 26.1
O=c1c([N+](=O)[O-])c(Cl)c2ccccc2n1Cc1ccccc1 | 3.93
COCCn1c(=O)c([N+](=O)[O-])c(Sc2ccc(C)cc2)c2ccccc21 | 22
